WT yeast gro inh: growth inhibition of WT yeast, mitochondrial fusion screen | mitochondrial fusion phenotypic screen, WT strain | inhibition, % at 10 µM | actives 2.1% (n = 190,000) | AID 1362; in the data active = inhibition above about 58%; tested in S. cerevisiae
Lmaj promast: Leishmania major promastigote growth inhibition; actives 9% (n = 200,000); AID 1063; Leishmania major promastigotes, resazurin fluorescence viability; inhibition, % at 10 µM; in the data active = inhibition above about 50%;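 also: promastigotes grown with compound for 44 hours at 28 °C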
Diaph act CS: counter-screen for diaphorase-based assays: diaphorase activators and chemical reducers; AID 1229; actives 0.005% (n = 190,000); Diaphorase/resazurin coupled assay, resorufin fluorescence, 16 min; stronger effect = higher value; 1 = vehicle wells, 0 = NADH-free wells; activation factor at 20 µM;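 active = diaphorase activity raised at least twofold by the compound at 20 µM; inactive = activation factor below 2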
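System – purified diaphorase enzyme from Clostridium kluyveri · Input – enzyme 0.07 U/mL final · Also added – final NADH 0.114 mM, resazurin 0.1 mM · Measured by – fluorescence of resorufin, 544 nm excitation, 590 nm emission · Timing – 16 min enzyme reaction, ambient temperature · Measure – resorufin increase flagging diaphorase activators or reducers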
PMI act hi M6P: increases human PMI activity with near-saturating mannose 6-phosphate. actives 0.34% (n = 190,000). coupled PMI enzyme assay, resazurin fluorescence, 20 min; stronger effect = higher value; 1 = untreated enzyme, 0 = substrate-free blank. P34949. activation factor at 20 µM;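 active = activation factor of 2 or more at 20 µM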
Target sequence (P34949 whole entry, looked up): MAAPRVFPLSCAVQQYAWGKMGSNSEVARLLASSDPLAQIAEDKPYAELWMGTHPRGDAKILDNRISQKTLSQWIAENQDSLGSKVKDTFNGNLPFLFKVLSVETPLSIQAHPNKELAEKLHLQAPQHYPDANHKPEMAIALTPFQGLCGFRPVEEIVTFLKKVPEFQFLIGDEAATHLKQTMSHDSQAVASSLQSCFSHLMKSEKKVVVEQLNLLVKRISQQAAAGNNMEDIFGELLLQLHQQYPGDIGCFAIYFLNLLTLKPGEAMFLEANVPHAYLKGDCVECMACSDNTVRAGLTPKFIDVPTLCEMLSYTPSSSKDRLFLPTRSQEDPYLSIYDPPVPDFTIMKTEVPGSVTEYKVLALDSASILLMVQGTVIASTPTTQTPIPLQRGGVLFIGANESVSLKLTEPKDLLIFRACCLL
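Material: human phosphomannose isomerase with PGI, G6PDH, diaphorase coupling enzymes / Reagent: Man-6-P substrate 1.0 mM / Dosing: single compound dose of 20 µM, 1% DMSO final / Incubation: enzyme reaction with compound 20 min at room temperature / Signal: resorufin fluorescence (Ex 544/Em 590 nm) from resazurin via diaphorase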
PMI act: phosphomannose isomerase (human) activation | purified human PMI, coupled resazurin fluorescence, 20 min; stronger effect = higher value; 1 = vehicle control, 0 substrate-free wells | P34949 | actives 0.005% (n = 190,000) | AID 1214 | activation factor at 20 µM;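 active = activation factor of 2 or more at 20 µM, relative to plate controls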
* marks the source's active call; other numbers are inactive results. In the library only some 10% were active in any assay of this set; here they are far more common.

For O=C(NC1CCCCC1)C(c1ccc2ncccc2c1)N(Cc1ccccc1)C(=O)c1cccs1 (centres undefined) the results were WT yeast gro inh -13, Lmaj promast 37, Diaph act CS 0.9, PMI act hi M6P 0.9 and PMI act 0.9.
`O=C(NCc1cccnc1)c1cccc(NC(=O)c2ccco2)c1` gave WT yeast gro inh 2, Lmaj promast 77*, Diaph act CS 0.9, PMI act hi M6P 1.1 and PMI act 1.1.
CCC(c1nnnn1CCOC)N1CCN(c2nc3ccccc3s2)CC1 (centres undefined) was read as WT yeast gro inh 11 and Lmaj promast 4.
For C=CCN1C(=O)C(CC(=O)Nc2ccc(OCCC)cc2)N(CCCN2CCN(Cc3ccccc3)CC2)C1=S (centres undefined) the results were WT yeast gro inh 58, Lmaj promast 100*, Diaph act CS 0.8, PMI act hi M6P 0.9 and PMI act 0.9.
`COc1cc(CC(=O)Nc2ccc3c(c2)CCC3)cc(OC)c1OC` gave WT yeast gro inh -11, Lmaj promast 89*, Diaph act CS 0.9, PMI act hi M6P 1 and PMI act 1.
For Cn1c(/N=C/c2cccs2)nc2ccccc21 the results were WT yeast gro inh 5, Lmaj promast 19, Diaph act CS 1, PMI act hi M6P 1 and PMI act 1.
`Cc1ccc(NC(=S)/N=C(\N)Nc2nc(C)c3cc(C)c(C)cc3n2)cc1C` gave WT yeast gro inh -3, Lmaj promast 18, Diaph act CS 1, PMI act hi M6P 0.9 and PMI act 0.9.
Screening O=C(Nc1ccccc1C(=O)N/N=C/c1ccncc1)c1ccccc1 returned WT yeast gro inh 77*, Lmaj promast 1, Diaph act CS 0.9, PMI act hi M6P 1 and PMI act 1.
For CC(C)OC(=O)CSc1nnc2c(n1)[nH]c1ccc(F)cc12 the results were WT yeast gro inh -4, Lmaj promast 0, Diaph act CS 1, PMI act hi M6P 1.1 and PMI act 1.
`Cc1ccc(S(=O)(=O)N2CCN(C(=O)c3cc(=O)c4ccccc4o3)CC2)cc1` gave WT yeast gro inh -3, Lmaj promast 19, Diaph act CS 1, PMI act hi M6P 0.9 and PMI act 1.
For CC1CCC(C(C)C)C(OC(=O)Cn2c(-c3ccccc3)[n+](C)c3ccccc32)C1 (centres undefined) the results were WT yeast gro inh 40, Lmaj promast 100*, Diaph act CS 0.9, PMI act hi M6P 1.1 and PMI act 1.1.
`CC(C)(C)NS(=O)(=O)c1cnc(Cl)c(Cl)c1` gave WT yeast gro inh 60*, Lmaj promast -2, Diaph act CS 0.9, PMI act hi M6P 1 and PMI act 1.
For O=C(NCCC1=CCCCC1)C(=O)NCC(c1ccco1)N1CCN(c2ccccc2)CC1 (centres undefined) the results were WT yeast gro inh 16, Lmaj promast 88*, Diaph act CS 0.9, PMI act hi M6P 0.9 and PMI act 0.8.
Cn1cc(CN(CCCN2CCOCC2)C(=S)Nc2cccc(Cl)c2)c2ccccc21 was read as WT yeast gro inh 30, Lmaj promast 80*, Diaph act CS 0.8, PMI act hi M6P 1 and PMI act 0.9.
Cc1nc(Nc2ccc(Cl)cc2)c2nnn(Cc3ccccc3)c2n1 was read as WT yeast gro inh -2, Lmaj promast -7, Diaph act CS 0.9, PMI act hi M6P 1 and PMI act 1.
For CCCN(CCC)CCNC(=O)C1CCN(Cc2nc(-c3ccc(Cl)cc3)oc2C)CC1 the results were WT yeast gro inh 5, Lmaj promast 98*, Diaph act CS 1.1, PMI act hi M6P 1.1 and PMI act 1.1.
For COc1ccccc1C1(CCNS(=O)(=O)c2ccc(C)cc2)CCOC(C(C)C)C1 (centres undefined) the results were WT yeast gro inh 59*, Lmaj promast 83*, Diaph act CS 0.7, PMI act hi M6P 0.9 and PMI act 0.8.
CCc1nc2sc3c(c2c(=O)o1)CCCC3 was read as WT yeast gro inh -10, Lmaj promast 3, Diaph act CS 0.9, PMI act hi M6P 1.2 and PMI act 1.1.
For Cc1nn(C)c(C)c1/C=N/NC(=O)c1csc2ccccc12 the results were WT yeast gro inh 8, Lmaj promast -3, Diaph act CS 0.9, PMI act hi M6P 0.9 and PMI act 0.9.
Cc1ccc(Oc2ncc(CN3CCOCC3)s2)cc1 was read as WT yeast gro inh -28, Lmaj promast 77*, Diaph act CS 1.1, PMI act hi M6P 1.1 and PMI act 1.1.
For CC1(C)CC(=O)C2=C(C1)Oc1ncn(Cc3ccco3)c(=N)c1C2c1ccccc1 (centres undefined) the results were WT yeast gro inh -10, Lmaj promast 4, Diaph act CS 0.8, PMI act hi M6P 1 and PMI act 1.
For CC(=O)Nc1nc(C)c(-c2csc(Nc3ccc(O)cc3)n2)s1 the results were WT yeast gro inh -30, Lmaj promast 63*, Diaph act CS 0.7, PMI act hi M6P 0.9 and PMI act 0.8.
`N#CC1=C(N)Oc2n[nH]c(-c3cccnc3)c2C1c1ccc([N+](=O)[O-])o1` (centres undefined) gave WT yeast gro inh 2, Lmaj promast -6, Diaph act CS 0.9, PMI act hi M6P 1 and PMI act 1.
Screening O=C(Nc1nc2cc3c(cc2s1)OCCO3)c1ccncc1 returned WT yeast gro inh 48, Lmaj promast 95*, Diaph act CS 1, PMI act hi M6P 1.1 and PMI act 1.3.
Fc1cccc(C2CCCCN2Cc2nc(C3CC3)no2)c1 (centres undefined) was read as WT yeast gro inh -13, Lmaj promast -4, Diaph act CS 0.8, PMI act hi M6P 0.9 and PMI act 0.9.
Screening C/C(=N/NC(=O)c1ccc(Br)o1)c1ccncc1 returned WT yeast gro inh 2, Lmaj promast -2, Diaph act CS 1.1, PMI act hi M6P 1.1 and PMI act 1.
`COc1ccc(C(=O)N2c3cc4c(cc3C(C)=CC2(C)C)OCO4)cc1` gave WT yeast gro inh 60*, Lmaj promast 25, Diaph act CS 0.9, PMI act hi M6P 1 and PMI act 0.9.
For O=C1c2cnc3nc(SCc4ccccc4)nn3c2CC2c3ccccc3CCN12 (centres undefined) the results were WT yeast gro inh 80*, Lmaj promast 4, Diaph act CS 0.9, PMI act hi M6P 1.1 and PMI act 1.
`CC(=O)c1c(C)[nH]c(C(=O)OCc2ccccc2F)c1C` gave WT yeast gro inh 0, Lmaj promast -2, Diaph act CS 1.1, PMI act hi M6P 1.1 and PMI act 1.
For CC(C)CCN1CCN(Cc2nc3ccccc3s2)CC1CCO (centres undefined) the results were WT yeast gro inh -17, Lmaj promast 82*, Diaph act CS 1, PMI act hi M6P 1 and PMI act 0.9.

Source: PubChem BioAssay (several laboratories)
